# Bioassay records: PubChem, The Scripps Research Institute Molecular Screening Center
# Only some compounds are listed: those with a hit (about 1.8% of all), similar ones and a draw of the others.
# M4 PAM: CHRM4 positive allosteric modulation; P08173; CHO-K1 hM4/Gqi5, Fluo-8 calcium fluorescence, ACh EC20; 0% = ACh EC20, 100% = maximal ACh; activation, % at 3 µM; hit rate 0.4% among 360,000; AID 624126;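 active = activation above its plate's cutoff, the mean activation of sample wells plus 3 SD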
# M5 antag: blocks acetylcholine activation of human M5 receptor; P08912; CHO-hM5 cells, Fluo-8 calcium fluorescence, ACh EC80; inhibition, % at 3 µM; hit rate 0.59% among 360,000;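 active = inhibition above a per-plate cutoff, the mean of that plate's test compounds plus 3 SD, cut at about 27% in these data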;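 note: 0% = acetylcholine EC80 with DMSO and 100% = DMSO without agonist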
# Target sequence (P08912 whole entry, looked up): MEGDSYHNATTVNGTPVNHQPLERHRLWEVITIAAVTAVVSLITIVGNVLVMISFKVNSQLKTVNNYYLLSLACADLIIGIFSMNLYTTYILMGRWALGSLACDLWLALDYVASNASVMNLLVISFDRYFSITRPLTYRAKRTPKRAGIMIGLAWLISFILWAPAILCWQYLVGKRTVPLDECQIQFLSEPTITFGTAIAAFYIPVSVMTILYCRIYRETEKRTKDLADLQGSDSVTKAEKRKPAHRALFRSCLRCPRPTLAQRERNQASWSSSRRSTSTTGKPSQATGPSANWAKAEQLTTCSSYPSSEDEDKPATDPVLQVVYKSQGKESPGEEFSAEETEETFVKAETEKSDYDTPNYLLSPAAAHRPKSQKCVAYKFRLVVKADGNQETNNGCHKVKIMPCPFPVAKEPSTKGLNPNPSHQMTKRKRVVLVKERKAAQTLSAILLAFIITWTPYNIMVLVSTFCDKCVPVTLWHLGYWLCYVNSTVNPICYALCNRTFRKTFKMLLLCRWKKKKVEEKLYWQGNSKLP
# CHRM5 PAM: positive allosteric modulators of human muscarinic M5 receptor; CHO-K1 hM5, Fluo-8 calcium, ACh EC20 PAM; 0% = ACh EC20, 100% = ACh EC100; activation, % at 3 µM; hit rate 0.3% among 360,000; AID 624038;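 active = activation above the run cutoff, the mean activation of all test compounds plus 3 SD, cut at about 18% in these data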
#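 Assay system: CHO-K1 hM5 cells. Also added: acetylcholine at EC20 concentration, added after compound. Dosing: 3 µM, single dose. Times: compound preincubation 140 s before EC20 acetylcholine addition. Signal: Fluo-8 calcium fluorescence. Measure: % activation relative to EC20 and EC100 ACh responses. Repeats: singlicate, one well per test compound.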
# CHRM5 agonist: agonists of human muscarinic M5 receptor (CHRM5). P08912. CHO-K1 hM5 cells, Fluo-8 calcium fluorescence; 0% DMSO wells, 100% maximal acetylcholine response. activation, % at 3 µM. hit rate 0.19% among 360,000. AID 624037;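 active = activation above the run's mean over test compounds plus 3 SD, cut at about 23% in these data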;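 note: signal is peak over basal fluorescence ratio across the kinetic read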
# CHRM4 agonist: agonists of human muscarinic M4 receptor (CHRM4). hit rate 0.14% among 360,000. P08173. activation, % at 3 µM. AID 624127. CHO-K1 hM4/Gqi5, Fluo-8 calcium fluorescence; vehicle 0%, full acetylcholine response 100%;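 active = activation above the run mean over all test wells plus 3 SD, cut at about 32% in these data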;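 note: peak over basal fluorescence ratio per well then scaled between controls; 0% = DMSO wells and 100% = acetylcholine at EC100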
# M4 antag: antagonists of human muscarinic M4 receptor (CHRM4) | CHO-hM4 cells, ACh EC80, Fluo-8 calcium fluorescence | inhibition, % at 3 µM | hit rate 0.73% among 360,000 | AID 624125;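 active = inhibition above its plate's cutoff, the mean inhibition of sample wells plus 3 SD, cut at about 27% in these data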;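 note: 0% = acetylcholine EC80 with DMSO and 100% = DMSO without agonist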
# * hit, by the source's call.
SMILES,M4 PAM,M5 antag,CHRM5 PAM,CHRM5 agonist,CHRM4 agonist,M4 antag
COc1ccc(OC)c(-n2c(SCC(=O)NCc3ccco3)nnc2-c2c[nH]c3ccccc23)c1,-12,-4,-5,-1,0,40*
O=c1nc(SCc2c(F)cccc2Cl)nc(-c2ccc(Cl)cc2)[nH]1,39*,5,3,-4,1,-20
CCc1c(N)nc(N)nc1Nc1ccc(C)c(C)c1,7,4,-12,2,4,-17
CCCCCCCCCCCCCCCC[N+](C)(C)CCl,-10,29*,-45,-11,2,35*
OCC1(CCc2ccccc2)CCCN(CCCc2ccccc2)C1 (stereo not given),-13,10,-13,-2,1,5
CC(C)(C)c1ccc(C(=O)NC(=S)NNC(=O)c2cccs2)cc1,-19,21,-22,46*,109*,14
O=C(NC(=S)NNC(=O)c1cccs1)c1ccco1,-6,4,-4,-2,1,8
O=C(NC1CC1)C1CC(=O)N(c2ccccc2)C1 (stereo not given),7,30*,-9,-4,2,-2
O=C(COC(=O)C1(c2ccccc2)CCCC1)N1CCNC1=O,5,3,5,-6,1,-5
COC(=O)c1cnc(Oc2ccc(NC(=O)NC(=O)c3c(F)cccc3Cl)cc2)cc1C(F)(F)F,3,13,1,1,0,-1
O=C(Nc1c(Cl)cc2c(c1Cl)Cc1cc([N+](=O)[O-])ccc1-2)C(Cl)Cl,-2,17,-14,-1,7,-13
CCOc1ccc(NC(=O)Nc2cccc(C(=O)O)c2)cc1,5,5,-1,-4,6,8
CN(C)CCCNC(=O)N1c2ccccc2C=Cc2ccccc21,-16,72*,-29,-22,1,68*
Cn1c(=O)[nH]c(=O)c2c1nc(N1CCCCC1)n2CCSc1nc2ccccc2o1,-13,10,-11,-1,0,81*
C[C@@H]1CCCCO[C@@H](CN(C)S(=O)(=O)c2ccccc2)[C@@H](C)CN([C@H](C)CO)C(=O)c2cc(NS(=O)(=O)c3ccc(F)cc3)ccc2O1,-3,-6,1,-1,2,4
CCOC(=O)c1oc2ccc(Cl)cc2c1NC(C)=O,20*,8,1,-1,2,-9
Cc1cc(C)c2sc(C)[n+](CCCS(=O)(=O)[O-])c2c1,-2,-2,-1,4,1,-4
CN1CCN(NC(=O)C2CC2)CC1,24,-2,5,-6,2,33*
COc1ccc(/C(O)=C2/C(=O)C(=O)N(CCCN3CCOCC3)C2c2ccc(OC)cc2)cc1 (stereo not given),-8,32*,-11,-5,0,4
CN1CCC(OC(=O)c2ccccc2Cl)CC1,-11,34*,-21,-11,1,2
CCC(=O)N1CCc2cc(S(=O)(=O)NCCN3CCCCC3CC)ccc21 (stereo not given),1,-9,24*,-10,0,-6
CCOC(=O)C1CCCN(c2nc3ccccc3nc2C(C#N)C(=O)OC(C)C)C1 (stereo not given),21*,-1,4,2,2,0
CN1CCN2c3ccccc3Cc3ccccc3C2C1 (stereo not given),-16,45*,-19,-2,0,17
CN1C(=O)c2cccc(NC(=O)C3CCCCC3)c2C1=O,19*,-4,3,-2,0,-11
COc1ccc(C2c3[nH]c4ccccc4c3C[C@H]3C(=O)N(C4CCN(Cc5ccccc5)CC4)CC(=O)N23)c(OC)c1 (stereo not given in full),-15,6,-4,-4,5,27*
SMILES,M4 PAM,M5 antag,CHRM5 PAM,CHRM5 agonist,CHRM4 agonist,M4 antag
Cc1ccnc(NS(=O)(=O)c2ccc(NC(=O)c3ccc(N4C(=O)CCC4=O)cc3)cc2)n1,6,-5,6,4,0,4
Nc1ccc(S(=O)(=O)N2CCc3ccccc32)cc1,-2,7,-1,-2,1,12
Cc1nc2ccc(C(=O)Nc3cccc(OCC(=O)N(C)C)c3)cn2c1N(C)CC1CCCCC1,-12,0,-4,0,7,1
COCCNC(=O)c1onc(CSc2ccc(F)c(F)c2)c1C(=O)NCCOC,3,-4,6,2,1,-8
COc1ccc(OCC(O)CN2CCC(CN3C(=O)c4cccc5cccc(c45)C3=O)CC2)cc1 (stereo not given),-52,9,-1,-17,12,27*
CCOC(=O)Nc1ccc2c(c1)N(C(=O)CCN1CCN(C)CC1)c1ccccc1S2,-6,-4,-5,-5,1,5
CCOC(=O)C1CCCN(C(=O)C2c3ccccc3Oc3ccccc32)C1 (stereo not given),3,3,-8,27*,20,16
OC[C@@H]1CN(Cc2ccccc2)C[C@H](n2cnc3c(NC4CC4)ncnc32)O1,4,7,-2,0,1,-5
COCCNC(=S)NCCc1ccc(Cl)cc1Cl,-3,-4,-1,-1,1,5
COc1ccccc1N(C)S(=O)(=O)c1ccc(C(=O)NCc2ccc3c(c2)OCO3)cc1,-16,8,-15,3,18,10
O=C(C[C@H]1C/C=C\CC[C@H](Cc2ccc(F)cc2)C(=O)O[C@@H](c2ccccc2)CNC1=O)N[C@@H](CO)Cc1ccccc1,3,16,-21,2,9,1
COc1ccccc1NC(=O)COC(=O)c1c(C)nn(-c2ccccc2)c1C,-1,17,-31,0,17,6
COc1cc(/C=C/C(=O)c2ccc([N+](=O)[O-])o2)ccc1O,7,9,-1,0,0,1
O=C(Nc1ccccc1)Nc1ccccc1C(=O)NCc1ccccc1,-6,-1,-8,-4,5,-9
CCOC(=O)C1=CN(Cc2ccco2)S(=O)(=O)N(C)C1c1ccc2ccccc2c1 (stereo not given),-4,-12,-2,-2,-1,-7
COC(=O)C1=CN(c2ccc(F)cc2)C=C(C(=O)OC)C1c1ccc([N+](=O)[O-])cc1,-2,17,-7,-4,0,-4
O=c1[nH][nH]c(-c2ccccc2)c1C=Nc1ccc(F)cc1F,21*,-3,8,2,2,-4
Cc1ccc(C)c(OCCn2cc(C(=O)O)c3ccccc32)c1,0,23,-9,1,17,1
Cc1ccc(-c2csc(NC(=O)c3ccc4c(=O)n5c(nc4c3)CCCCC5)n2)cc1,23*,-2,8,2,2,0
